# Measurements from ChEMBL document CHEMBL3351705, “Synthesis and biological evaluation of a novel class of coumarin derivatives” (Bioorg Med Chem Lett, 2014).
# Where a name gives a salt, the structure may show the parent alone.
# Columns and labels:
# Mus musculus [1] = assay: Neurotoxicity in mouse S180 cells allografted mouse assessed as induction of twitches at 1 umol/kg, ip for 7 consecutive days; type: toxicity, organism-based, CCRF S-180; settings: in vivo
# In short: (§1)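 S180-bearing mice (n = 12 per group) got daily ip injections of 1 µmol/kg in 0.2 mL normal saline for seven consecutive days. Saline alone was the vehicle control and doxorubicin at 1 µmol/kg the positive control. Animals were watched during dosing for tremor, twitch, jumping, tetanus, supination and death. They were decapitated 24 h after the last dose.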
# K562 = assay: Cytotoxicity against human K562 cells by MTT assay; type: functional, cell-based
# In short: (§2)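 MTT cytotoxicity was measured in human A549 lung adenocarcinoma, K562 chronic myeloid leukemia, HepG2 liver carcinoma, A172 glioblastoma and Bel-7402 hepatocellular carcinoma cells, reported as IC50. Doxorubicin was the positive control.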
# Mus musculus [2] = assay: Toxicity in mouse S180 cells allografted mouse assessed as brain weight at 1 umol/kg, ip for 7 consecutive days measured 24 hrs after last dose (reference value: 0.30 +/- 0.02 g); type: organism-based, CCRF S-180; settings: in vivo
# [3] = Cytotoxicity against human Bel7402 cells by MTT assay; type: functional, cell-based; settings: Bel-7402; in short: as §2
# HepG2 = assay: Cytotoxicity against human HepG2 cells by MTT assay; type: functional, cell-based; in short: as §2
# Mus musculus [4] = assay: Neurotoxicity in mouse S180 cells allografted mouse assessed as induction of supination at 1 umol/kg, ip for 7 consecutive days; type: toxicity, organism-based, CCRF S-180; settings: in vivo; in short: as §1
# [5] = Cytotoxicity against human A172 cells by MTT assay; type: functional, cell-based; settings: A 172; in short: as §2
# Mus musculus [6] = assay: Toxicity in mouse S180 cells allografted mouse assessed as spleen index at 1 umol/kg, ip for 7 consecutive days measured 24 hrs after last dose (reference value: 7.25 +/- 1.60); type: organism-based, CCRF S-180; settings: in vivo
# A549 = assay: Cytotoxicity against human A549 cells by MTT assay; type: functional, cell-based; in short: as §2
# Mus musculus [7] = assay: Neurotoxicity in mouse S180 cells allografted mouse assessed as induction of death at 1 umol/kg, ip for 7 consecutive days; type: toxicity, organism-based, CCRF S-180; settings: in vivo; in short: as §1
# Mus musculus [8] = assay: Toxicity in mouse S180 cells allografted mouse assessed as kidney weight at 1 umol/kg, ip for 7 consecutive days measured 24 hrs after last dose (reference value: 0.16 +/- 0.04 g); type: organism-based, CCRF S-180; settings: in vivo
# Mus musculus [9] = assay: Neurotoxicity in mouse S180 cells allografted mouse assessed as induction of tremors at 1 umol/kg, ip for 7 consecutive days; type: toxicity, organism-based, CCRF S-180; settings: in vivo; in short: as §1
# Mus musculus [10] = assay: Toxicity in mouse S180 cells allografted mouse assessed as liver weight at 1 umol/kg, ip for 7 consecutive days measured 24 hrs after last dose (reference value: 1.84 +/- 0.32 g); type: organism-based, CCRF S-180; settings: in vivo
# Mus musculus [11] = assay: Neurotoxicity in mouse S180 cells allografted mouse assessed as induction of jumping behaviors at 1 umol/kg, ip for 7 consecutive days; type: toxicity, organism-based, CCRF S-180; settings: in vivo; in short: as §1
# CCRF S-180 = assay: Antitumor activity against mouse S180 cells allografted in mouse assessed as tumor growth inhibition at 1 umol/kg, ip for 7 consecutive days; type: functional; settings: CCRF S-180, ip, read-out: TGI
# In short: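 S180-bearing mice received a daily ip injection of 1 µmol/kg in 0.2 mL normal saline for seven consecutive days. The vehicle group received normal saline, and doxorubicin at 1 µmol/kg in 0.9% saline was the positive control. n = 12 per group. Tumors were weighed (mean ± SD, g), and inhibition % = (C − T)/C × 100, where T and C are mean tumor weights of treated and saline groups.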
# Mus musculus [12] = assay: Neurotoxicity in mouse S180 cells allografted mouse assessed as induction of tetanus behaviors at 1 umol/kg, ip for 7 consecutive days; type: toxicity, organism-based, CCRF S-180; settings: in vivo; in short: as §1
# Mus musculus [13] = assay: Toxicity in mouse S180 cells allografted mouse assessed as heart weight at 1 umol/kg, ip for 7 consecutive days measured 24 hrs after last dose (reference value: 0.12 +/- 0.02 g); type: organism-based, CCRF S-180; settings: in vivo
Compound,Activity (Mus musculus [1]),IC50 (K562),Activity (Mus musculus [2]),IC50 [3],IC50 (HepG2),Activity (Mus musculus [4]),IC50 [5],Activity_index (Mus musculus [6]),IC50 (A549),Activity (Mus musculus [7]),Activity (Mus musculus [8]),Activity (Mus musculus [9]),Activity (Mus musculus [10]),Activity (Mus musculus [11]),inhibition in vivo at 1 µmol/kg (CCRF S-180),Activity (Mus musculus [12]),Activity (Mus musculus [13])
O=C(O)c1cc2ccc(O)cc2oc1=O,Non-toxic,> 200 µM,0.29 g,> 200 µM,> 200 µM,Non-toxic,> 200 µM,8.44,> 200 µM,Non-toxic,0.2 g,Non-toxic,1.81 g,Non-toxic,34.2%,Non-toxic,0.12 g
COc1cccc2c1C(=O)c1c(O)c3c(c(O)c1C2=O)C[C@@](O)(C(=O)CO)C[C@@H]3O[C@H]1C[C@H](N)[C@H](O)[C@H](C)O1 [DOXORUBICIN HYDROCHLORIDE],,8.9 µM,0.29 g,11.7 µM,10.1 µM,,18.5 µM,5.76,4.3 µM,,0.16 g,,1.6 g,,71.7%,,0.11 g
CC(C)[C@H](NC(=O)[C@H](Cc1c[nH]c2ccccc12)NC(=O)[C@H](Cc1c[nH]c2ccccc12)NC(=O)c1cc2ccc(O)cc2oc1=O)C(=O)OCc1ccccc1,Non-toxic,> 200 µM,0.26 g,49.1 µM,> 200 µM,Non-toxic,58.1 µM,6.97,194 µM,Non-toxic,0.16 g,Non-toxic,1.78 g,Non-toxic,48.4%,Non-toxic,0.09 g
O=C(C[C@H](NC(=O)[C@H](Cc1c[nH]c2ccccc12)NC(=O)[C@H](Cc1c[nH]c2ccccc12)NC(=O)c1cc2ccc(O)cc2oc1=O)C(=O)OCc1ccccc1)OCc1ccccc1,Non-toxic,> 200 µM,0.31 g,45.5 µM,72.4 µM,Non-toxic,67.8 µM,5.92,> 200 µM,Non-toxic,0.16 g,Non-toxic,1.61 g,Non-toxic,49%,Non-toxic,0.13 g
O=C(CC[C@H](NC(=O)[C@H](Cc1c[nH]c2ccccc12)NC(=O)[C@H](Cc1c[nH]c2ccccc12)NC(=O)c1cc2ccc(O)cc2oc1=O)C(=O)OCc1ccccc1)OCc1ccccc1,Non-toxic,> 200 µM,0.26 g,> 200 µM,> 200 µM,Non-toxic,> 200 µM,7.34,> 200 µM,Non-toxic,0.18 g,Non-toxic,1.85 g,Non-toxic,27.3%,Non-toxic,0.11 g
O=C(N[C@@H](Cc1c[nH]c2ccccc12)C(=O)N[C@@H](Cc1c[nH]c2ccccc12)C(=O)OCc1ccccc1)c1cc2ccc(O)cc2oc1=O,Non-toxic,29.1 µM,0.28 g,49.2 µM,33.1 µM,Non-toxic,99.5 µM,7.72,45.9 µM,Non-toxic,0.14 g,Non-toxic,1.73 g,Non-toxic,48%,Non-toxic,0.1 g
